Screens (PubChem BioAssay)
SR-BI HDL uptake: inhibitors of SR-BI mediated HDL lipid uptake, primary screen, ldlA[mSR-BI] cells, fluorescence, single point | Scavenger receptor class B member 1 (Mus musculus), Q61009 | ldlA[mSR-BI] CHO cells, DiI-HDL uptake fluorescence, 3 h | inhibition, % at 12.5 µM | actives 0.96% (n = 320,000) | AID 488896, 2010;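 active means mean replicate inhibition of at least 70% and a set share of replicates each scoring 70 or more; inconclusive means meets just one of the two criteria; inactive means fails both criteria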;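 further: 0% = median of neutral control wells and 100% = median of positive control wells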
Target sequence (Q61009 whole entry, looked up): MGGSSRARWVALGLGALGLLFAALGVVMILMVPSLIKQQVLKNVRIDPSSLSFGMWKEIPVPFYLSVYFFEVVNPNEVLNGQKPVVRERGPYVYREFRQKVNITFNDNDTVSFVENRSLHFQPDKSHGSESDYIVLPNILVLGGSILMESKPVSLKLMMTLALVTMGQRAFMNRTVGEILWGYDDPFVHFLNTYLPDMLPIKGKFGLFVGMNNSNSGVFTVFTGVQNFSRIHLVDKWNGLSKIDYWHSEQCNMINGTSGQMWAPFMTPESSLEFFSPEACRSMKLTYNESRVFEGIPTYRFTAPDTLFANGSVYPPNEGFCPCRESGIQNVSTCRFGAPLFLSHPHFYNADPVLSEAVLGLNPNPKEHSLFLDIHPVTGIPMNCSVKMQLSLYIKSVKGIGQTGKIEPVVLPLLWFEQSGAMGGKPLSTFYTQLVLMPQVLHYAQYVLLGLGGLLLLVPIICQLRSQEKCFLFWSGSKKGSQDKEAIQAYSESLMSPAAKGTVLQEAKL
CAL PDZ FP-1: untagged CAL PDZ binding inhibitors, primary screen, biochemical, fluorescence polarization, HTS | purified CAL PDZ, TMR-peptide fluorescence polarization, 1 h | actives 0.92% (n = 300,000) | AID 602252, 2012 | Golgi-associated PDZ and coiled-coil motif-containing protein (Homo sapiens), Q9HD26 | inhibition, % at 24.9 µM;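 active means mean inhibition of at least 30% with at least half of replicates also reaching 30%; inconclusive means no clear call, values can overlap the other calls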;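 further: 0% = DMSO neutral control and 100% = excess unlabeled competitor peptide PRC23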
CAL PDZ FP-2: CAL PDZ peptide-binding inhibitors, primary screen, biochemical, fluorescence polarization, Cer-tagged CAL PDZ, HTS; inhibition, % at 20 µM; purified CAL PDZ, TMR-peptide fluorescence polarization, 1 h; actives 0.02% (n = 330,000); AID 504414, 2011;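 active means highest replicate inhibition of at least 40%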;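 further: plate controls were DMSO neutral control wells for no effect and unlabeled competitor peptide control wells for full effect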
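material = purified tagged CAL PDZ domain construct (CerCALP) | buffer or medium = sodium phosphate/NaCl buffer pH 7.4 with TCEP, IgG, Thesit | reagent = TMR-labelled reporter peptide T*-PRC34 bound in PDZ groove | incubation = 1 h room-temperature incubation prior to read | measured by = fluorescence polarization (mP) | evaluation = percent inhibition from loss of millipolarization | control set = unlabelled peptide and DMSO controls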
dFosB act: activators of delta FosB homodimer, primary screen, biochemical, fluorescence polarization, TAMRA-CDK5 oligo, single point; Protein FosB (Mus musculus), P13346; purified delta FosB; percent of positive-control signal above neutral wells; activation, % at 25 µM; actives 0.99% (n = 340,000); AID 493131, 2011;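 active means mean activation above about 17%, with every replicate also reaching it, limit read from the data, passing the limit was not always enough; inconclusive means only one of the two conditions met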
SR-BI uptake up: activators of SR-BI mediated DiI-HDL uptake, primary screen, ldlA[mSR-BI] CHO cells, DiI fluorescence; 3 h; 100 = double the neutral-control signal; activation, % at 12.5 µM; actives 0.096% (n = 320,000); AID 504775, 2011;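 active means mean replicate activation of at least 60% and every replicate at or above 60%; inconclusive means mean or all-replicate condition met, but not both; inactive means mean below 60% and not all replicates reaching 60%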;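 further: 0% = median plate neutral-control signal and 100% = twice that signal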
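Assay system: CHO ldlA[mSR-BI] cells, LDL receptor-null, SR-BI overexpressing; medium: Ham's F12 with 0.5% BSA, HEPES 25 mM, pH 7.4; also added: DiI-HDL 10 µg/mL; timing: 3 h uptake period with compound, 37 °C; signal: DiI fluorescence, bottom read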
Starred values were filed as active, the others as inactive; ? = inconclusive; . = no result given. Shown are actives, neighbours in structure and some others; about 2.8% of the full set was active somewhere.

SMILES | SR-BI HDL uptake | CAL PDZ FP-1 | CAL PDZ FP-2 | dFosB act | SR-BI uptake up
COc1cc(OC)c(OC)cc1/C=C1\C(=O)NC(=O)N(Cc2ccccc2)C1=O | -15 | 67* | 0 | -6 | 15
Oc1ccc2c3c1O[C@H]1[C@@H](O)CC[C@@]4(O)[C@@H](C2)N(CC2CCC2)CC[C@]314 | 5 | 0 | 0 | 6 | -5
COC(=O)C1=C(c2ccccc2OCc2ccccc2)C[C@@H]2CC[C@H]1N2C(=O)NCc1ccc([N+](=O)[O-])cc1 | 28 | 1 | 0 | -1 | -28
OC(CNCCc1c[nH]c2ccccc12)c1ccccc1 (centres undefined) | -33 | -6 | -3 | -2 | 33
O=C1NC(=O)N(c2ccccc2F)C(=O)/C1=C/c1ccc(Sc2nc3ccccc3[nH]2)o1 | 3 | -5 | -4 | 27* | -3
O=c1[nH]c(O)c(C=NCCc2ccccc2)c(=O)[nH]1 | -15 | 84* | -1 | 11 | 15
CN(C)c1ccc(/C=C2/C(=N\O)C3CCN2CC3)cc1 | 21 | -2 | 0 | -4 | -21
CC(C)COC(=O)c1ccccc1C(=O)OCC(C)C | 5 | 3 | 0 | 0 | -5
COc1cc2c(cc1O)C[C@H]1NCCc3cc4c(c-2c31)OCO4 | -12 | 1 | -1 | 24* | 12
N#CCCn1cc(C(=O)NCc2ccccc2)c(-c2ccccc2)n1 | -6 | 2 | 0 | -6 | 6
C[CH2][Hg][S]c1ccccc1C(=O)O | 106* | 10 | 0 | 3 | -106
Cc1cc(/C=C2\C(=O)NC(=O)N(Cc3ccccc3)C2=O)c(C)n1C1CC1 | -13 | -5 | -1 | 43* | 13
O=Cc1c(C(=O)O)n(Cc2ccc(F)cc2Cl)c2ccccc12 | -19 | -3 | -4 | -2 | 19
CCN(CC)C(=O)c1ccc(NC(=O)c2cccc(F)c2)cc1 | 32 | 1 | -1 | -4 | -32
COc1cc(/C=C/[N+](=O)[O-])ccc1O | -81 | -2 | 1 | 3 | 81*
CC1(C)C(C(=O)N2CCN(C(=O)c3ccccc3)CC2)C1(C)C | 1 | 2 | -3 | -3 | -1
N#CCCn1cc(C(=O)NCc2ccccc2)c(-c2ccc3c(c2)OCCO3)n1 | 12 | 47* | 4 | -18 | -12
COc1cc(OC)c(OC)cc1/C=C1/C(=O)NC(=O)N(Cc2ccccc2)C1=O | -27 | . | 1 | -13 | 27
CN(C)c1ccc(/C=C/c2cc[n+](C)c3ccccc23)cc1 | -14 | 15 | 0 | 93* | 14
COc1cccc(CNCCc2ccc(F)cc2)c1 | -29 | 77* | 0 | -3 | 29
CC(=NCCc1ccccc1)c1c(O)[nH]c(=O)[nH]c1=O | 3 | -6 | 1 | -3 | -3
O=[N+]([O-])c1c2ccccc2cc2ccccc12 | 20 | -27 | 0 | 8 | -20
CCN(CC)C(=O)c1ccc(NC(=O)c2ccc3c(c2)NC(=O)CS3)cc1 | 72* | 0 | 0 | 0 | -72
CC1CN(C(=O)CCC(=O)N2CCC3(CC2)OCCO3)c2cc(Cl)ccc2O1 (centres undefined) | -6 | 4 | 0 | -6 | 6
CCCCCn1c(=O)c(C(=O)Nc2ccccc2Cl)c(O)c2ccccc21 | 93* | -6 | -1 | -6 | -93
SMILES | SR-BI HDL uptake | CAL PDZ FP-1 | CAL PDZ FP-2 | dFosB act | SR-BI uptake up
CC[n+]1c(/C=C/C=C/c2ccc(N(C)C)cc2)sc2ccccc21 | 94* | . | 1 | 155* | -94
CC(=NCc1cccnc1)c1c(O)n(-c2ccc(Cl)cc2)c(=O)[nH]c1=O | -6 | 46* | 0 | 12 | 6
CCCC(C)CC1(CCO)C(=O)NC(=S)NC1=O (centres undefined) | 18 | . | 0 | -2 | -18
CC(C)(C)[C@]1(O)C[C@@H]2OC(=O)C[C@@]23C(=O)O[C@@H]2OC(=O)[C@@H](O)C213 (some centres undefined) | -14 | -18 | 0 | -6 | 14
c1ccc2c(c1)[IH]c1ccccc1-2 | -13 | . | -6 | 33* | 13
O=C(c1ccc2c(c1)OCO2)C1CCCN(Cc2c(F)cccc2Cl)C1 (centres undefined) | -36 | . | 0 | -8 | .
